# According to paper PMC12583737 (Nature Communications, 2025):
# Assays:
# V5-tagged FBXO22 = assay: Cellular thermal stability shift assay; assay type: binding; conditions: lysates of HCC515 expressing V5-tagged FBXO22
# Procedure, shortened: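 It got 10 µM neddylation inhibitor for 10 min, then compound or DMSO for 30 min at room temperature. Aliquots were heated 3 min across 38–71 °C in 3-degree steps and cleared at 20,000 g. Soluble V5-FBXO22 was read by anti-V5 immunoblot.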
# [1] = test system: SMARCA2-nanoLuc and FBXO22-HaloTag; assay: SMARCA2/FBXO22 NanoBRET ternary complex assay in FBXO22 knockout HCC515 cells; assay type: cell-based; conditions: FBXO22 knockout HCC515, overnight, 10 µM MLN4924
# Procedure, shortened: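 FBXO22-knockout HCC515 cells were transiently co-transfected with SMARCA2-NanoLuc and FBXO22-HaloTag at a 1:20 ratio (FuGENE HD). They were replated next day at 25,000 per well with or without HaloTag 618 ligand and left overnight. Cells were pretreated 1 h with 10 µM MLN4924, which was kept throughout, then dosed with test compound or a control PROTAC for 24 h. Emissions at 460/618 nm were read 10 min after substrate. Ratio ×1000 gave mBU, with the no-ligand value subtracted. Mean ± sd, n = 2–6.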
SMILES,thermal stability of FBXO22 (V5-tagged FBXO22),BRET signal (ternary complex SMARCA2/FBXO22) [1]
Nc1nnc(-c2ccccc2O)cc1N1CC2CCC(C1)N2c1ccnc(F)c1 [Compound 7],not observed,
Cc1ncsc1-c1ccc([C@H](C)NC(=O)[C@@H]2C[C@@H](O)CN2C(=O)[C@@H](c2cc(N3CCC(CN4CCC(OC5CC(Oc6cc(N7C8CCC7CN(c7cc(-c9ccccc9O)nnc7N)C8)ccn6)C5)CC4)CC3)no2)C(C)C)cc1 (some centres unmarked) [Compound A947],,not observed
